# Experimental data as given in ChEMBL document CHEMBL4325842, “Design, synthesis, and biological evaluation of novel aminopyrimidinylisoindolines as AXL kinase inhibitors” (Bioorg Med Chem Lett, 2018).
# How the values were obtained:
# U-87 MG = experiment: Antiproliferative activity against human U87MG cells after 2 days by spectrophotometric analysis; format: functional, U-87MG ATCC; settings: 48 h
# [1] = target: T1, Tyrosine-protein kinase receptor UFO (Homo sapiens, UniProt P30530); experiment: Inhibition of N-terminal His-tagged recombinant human AXL (473 to end amino acids) expressed by baculovirus in Sf9 cells using axltide substrate and ATP by ADP-Glo luminescence assay
# T1 sequence (P30530 whole entry): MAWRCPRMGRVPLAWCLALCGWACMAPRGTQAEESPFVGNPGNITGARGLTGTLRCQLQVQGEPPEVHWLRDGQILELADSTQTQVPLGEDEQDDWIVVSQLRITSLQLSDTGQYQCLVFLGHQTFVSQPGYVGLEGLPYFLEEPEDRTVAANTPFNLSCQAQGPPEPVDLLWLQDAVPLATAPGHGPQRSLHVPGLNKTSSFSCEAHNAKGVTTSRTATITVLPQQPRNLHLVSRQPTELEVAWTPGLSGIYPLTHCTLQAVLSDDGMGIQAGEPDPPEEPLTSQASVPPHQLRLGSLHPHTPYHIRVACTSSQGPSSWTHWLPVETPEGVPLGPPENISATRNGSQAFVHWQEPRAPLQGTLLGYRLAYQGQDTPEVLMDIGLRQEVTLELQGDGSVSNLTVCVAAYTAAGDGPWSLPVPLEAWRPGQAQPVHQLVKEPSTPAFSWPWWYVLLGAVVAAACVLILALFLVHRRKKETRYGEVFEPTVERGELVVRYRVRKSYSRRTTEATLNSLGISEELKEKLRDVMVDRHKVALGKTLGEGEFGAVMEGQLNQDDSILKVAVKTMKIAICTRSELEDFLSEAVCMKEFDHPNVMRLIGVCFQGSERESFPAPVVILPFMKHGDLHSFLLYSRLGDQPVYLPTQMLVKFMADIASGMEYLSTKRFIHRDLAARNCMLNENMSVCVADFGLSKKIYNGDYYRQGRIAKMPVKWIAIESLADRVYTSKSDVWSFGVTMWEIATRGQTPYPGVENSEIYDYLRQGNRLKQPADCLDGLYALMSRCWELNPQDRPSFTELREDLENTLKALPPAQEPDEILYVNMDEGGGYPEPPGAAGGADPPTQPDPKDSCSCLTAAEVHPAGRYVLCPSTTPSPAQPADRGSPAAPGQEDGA
# OVCAR-3 = experiment: Antiproliferative activity against human OVCAR3 cells after 2 days by spectrophotometric analysis; format: functional; settings: OVCAR-3, 48 h
# Outline: (§1)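 Cells from ATCC were kept in RPMI 1640 with 5% FBS. They were exposed to graded concentrations in DMSO/RPMI for 48 h at 37 C under 5% CO2, then fixed with 50% trichloroacetic acid. Cellular protein was read at 540 nm at time zero and at 48 h, with and without compound. TGI (100% growth inhibition) was taken from the concentration-response curve.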
# HeLa = experiment: Antiproliferative activity against human HeLa cells after 2 days by spectrophotometric analysis; format: functional; settings: 48 h; outline: as §1
# A549 = experiment: Antiproliferative activity against human A549 cells after 2 days by spectrophotometric analysis; format: functional; settings: A549, 48 h
# HepG2 = experiment: Antiproliferative activity against human HepG2 cells after 2 days by spectrophotometric analysis; format: functional; settings: HepG2, 48 h
SMILES,GI50 (U-87 MG),IC50 [1],GI50 (OVCAR-3),GI50 (HeLa),GI50 (A549),GI50 (HepG2)
COc1cc(Nc2ncc(C(F)(F)F)c(N3Cc4cccc(N(C)S(C)(=O)=O)c4C3)n2)c(OC)cc1Cl,6.2 µM,> 20 µM,> 30 µM,16.5 µM,7.3 µM,25.6 µM
Cc1ccc(Nc2ncc(C(F)(F)F)c(N3Cc4cccc(N(C)S(C)(=O)=O)c4C3)n2)c(C)c1,> 30 µM,–,> 30 µM,10.6 µM,20.7 µM,19.1 µM
CN(c1cccc2c1CN(c1nc(Nc3ccc(Nc4ccccc4)cc3)ncc1C(F)(F)F)C2)S(C)(=O)=O,29.8 µM,> 20 µM,> 50 µM,7.3 µM,6.2 µM,8.6 µM
Cc1ccc(Nc2ncc(C(F)(F)F)c(N3Cc4cccc(N(C)S(C)(=O)=O)c4C3)n2)cc1C,> 30 µM,> 20 µM,> 30 µM,> 30 µM,> 30 µM,> 30 µM
CN(c1cccc2c1CN(c1nc(Nc3ccc(N4CCOCC4)cc3)ncc1C(F)(F)F)C2)S(C)(=O)=O,6.8 µM,–,2.4 µM,0.79 µM,2.5 µM,1.9 µM
Cc1ccc(Nc2ncc(C(F)(F)F)c(N3Cc4cccc(N(C)S(C)(=O)=O)c4C3)n2)c(Cl)c1,> 30 µM,> 20 µM,> 30 µM,10.9 µM,> 30 µM,> 30 µM
Cc1cc(F)ccc1Nc1ncc(C(F)(F)F)c(N2Cc3cccc(N(C)S(C)(=O)=O)c3C2)n1,> 30 µM,–,> 30 µM,6.5 µM,> 30 µM,16.8 µM
CN(c1ncccc1CNc1nc(Nc2ccc3c(c2)CC(=O)N3)ncc1C(F)(F)F)S(C)(=O)=O,3.7 µM,–,1.8 µM,1.7 µM,2.1 µM,1.2 µM
COc1cc(N2CCN(C(C)=O)CC2)ccc1Nc1ncc(C(F)(F)F)c(N2Cc3cccc(N(C)S(C)(=O)=O)c3C2)n1,4.7 µM,–,1.6 µM,1.3 µM,3.3 µM,3.8 µM
CN(c1cccc2c1CN(c1nc(Nc3ccc4c(c3)OCO4)ncc1C(F)(F)F)C2)S(C)(=O)=O,> 30 µM,–,> 30 µM,6.3 µM,12.1 µM,9.8 µM
CN(c1cccc2c1CN(c1nc(Nc3ccccc3N3CCOCC3)ncc1C(F)(F)F)C2)S(C)(=O)=O,> 30 µM,> 20 µM,> 50 µM,23.9 µM,> 30 µM,> 30 µM
CN(c1cccc2c1CN(c1nc(Nc3cccc(Oc4ccccc4)c3)ncc1C(F)(F)F)C2)S(C)(=O)=O,19.5 µM,–,24.9 µM,4.3 µM,19 µM,23 µM
Cc1cc(Cl)ccc1Nc1ncc(C(F)(F)F)c(N2Cc3cccc(N(C)S(C)(=O)=O)c3C2)n1,28.3 µM,> 20 µM,> 30 µM,17.4 µM,25.5 µM,19.6 µM

# The remaining lines, values ahead:
GI50 (U-87 MG),IC50 [1],GI50 (OVCAR-3),GI50 (HeLa),GI50 (A549),GI50 (HepG2),SMILES
> 30 µM,> 20 µM,> 30 µM,17.2 µM,> 30 µM,> 30 µM,COc1ccc(C(F)(F)F)cc1Nc1ncc(C(F)(F)F)c(N2Cc3cccc(N(C)S(C)(=O)=O)c3C2)n1
> 30 µM,–,> 30 µM,5.3 µM,> 30 µM,> 30 µM,CN(c1cccc2c1CN(c1nc(Nc3cccc(C(F)(F)F)c3)ncc1C(F)(F)F)C2)S(C)(=O)=O
> 30 µM,> 20 µM,> 30 µM,> 30 µM,> 30 µM,> 30 µM,Cc1cc(C)cc(Nc2ncc(C(F)(F)F)c(N3Cc4cccc(N(C)S(C)(=O)=O)c4C3)n2)c1
> 30 µM,–,0.63 µM,7 µM,24.8 µM,1.8 µM,COc1cc(Nc2ncc(C(F)(F)F)c(N3Cc4cccc(N(C)S(C)(=O)=O)c4C3)n2)cc(OC)c1
5.5 µM,> 30 µM,21.5 µM,4.3 µM,6.7 µM,9.9 µM,CN(c1cccc2c1CN(c1nc(Nc3cc(Cl)cc(C(F)(F)F)c3)ncc1C(F)(F)F)C2)S(C)(=O)=O
> 30 µM,–,> 30 µM,5.1 µM,> 30 µM,22.1 µM,COc1cc(Nc2ncc(C(F)(F)F)c(N3Cc4cccc(N(C)S(C)(=O)=O)c4C3)n2)cc(C(F)(F)F)c1
16.8 µM,> 20 µM,> 30 µM,9.2 µM,> 30 µM,10.3 µM,CN(c1cccc2c1CN(c1nc(Nc3cc(C(F)(F)F)cc(C(F)(F)F)c3)ncc1C(F)(F)F)C2)S(C)(=O)=O
29.4 µM,> 20 µM,> 30 µM,14 µM,> 30 µM,> 30 µM,COc1ccc(Nc2ncc(C(F)(F)F)c(N3Cc4cccc(N(C)S(C)(=O)=O)c4C3)n2)cc1C(F)(F)F
> 30 µM,> 20 µM,> 30 µM,> 30 µM,> 30 µM,> 30 µM,CN(c1cccc2c1CN(c1nc(Nc3ccc(C(F)(F)F)cc3)ncc1C(F)(F)F)C2)S(C)(=O)=O
> 30 µM,> 20 µM,> 50 µM,11.1 µM,15.2 µM,16 µM,CN(c1cccc2c1CN(c1nc(Nc3ccc(Cl)c(C(F)(F)F)c3)ncc1C(F)(F)F)C2)S(C)(=O)=O
